According to ChEMBL document CHEMBL2016538, “Synthesis and evaluation of C-11, F-18 and I-125 small molecule radioligands for detecting oxytocin receptors” (Bioorg Med Chem, 2012):
pKi: −log10 of the molar value. Active and inactive are the calls of the source. No cut-off for these calls is given here.

Tests used:
[1] = test system: Brain; assay: Drug uptake in Sprague-Dawley rat brain at 295 uCi. iv after 5 mins by PET imaging; assay type: ADME, organism-based; conditions: in vivo
Method in brief: (§1)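 Female Sprague–Dawley rats got estradiol benzoate 10–12 μg sc in sesame oil daily for 3 days to up-regulate OTR. They were anesthetised with ketamine/xylazine 100/10 mg/kg ip, and 200–300 μCi radioligand was injected via tail vein catheter. MicroPET brain scans began at injection (90 min 18F, 45 min 11C) after a 7 min Co-57 transmission scan. Frames were summed and whole-brain time-activity curves plotted.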

[2] = Chemical stability of the compound in 10 % ethanol assessed as remaining radioactivity; assay type: physicochemical
[3] = test system: Thyroid gland; assay: Drug uptake in iv dosed Sprague-Dawley rat thyroid assessed as per organ after 15 mins; assay type: ADME, organism-based; conditions: in vivo, 0.25 h
Method in brief: (§2)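 Female Sprague–Dawley rats (180–200 g), fed ad libitum, were anesthetised with im ketamine/xylazine. Radioligand was given iv via tail vein in 0.1–0.2 ml 10% ethanol/saline. Animals were killed at 15, 30, 60 or 120 min and the thyroid was counted by gamma counter with dose standards. Counts were decay-corrected and given as percent injected dose per organ; n = 4, or 3 where noted.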

[4] = test system: Thyroid gland; assay: Drug uptake in iv dosed Sprague-Dawley rat thyroid assessed as per organ after 30 mins; assay type: ADME, organism-based; conditions: in vivo, 0.5 h; method in brief: as §2
[5] = test system: Thyroid gland; assay: Drug uptake in iv dosed Sprague-Dawley rat thyroid assessed as per organ after 60 mins; assay type: ADME, organism-based; conditions: in vivo, 1 h; method in brief: as §2
[6] = test system: Thyroid gland; assay: Drug uptake in iv dosed Sprague-Dawley rat thyroid assessed as per organ after 120 mins; assay type: ADME, organism-based; conditions: in vivo, 2 h; method in brief: as §2
[7] = target: Vasopressin V1a receptor (Microtus ochrogaster, UniProt Q9WTV9); assay: Displacement of [125I]-LVA from prairie vole vasopressin V1A receptor after 72 hrs
Chain of Vasopressin V1a receptor (Microtus ochrogaster, UniProt Q9WTV9) (Q9WTV9 whole entry): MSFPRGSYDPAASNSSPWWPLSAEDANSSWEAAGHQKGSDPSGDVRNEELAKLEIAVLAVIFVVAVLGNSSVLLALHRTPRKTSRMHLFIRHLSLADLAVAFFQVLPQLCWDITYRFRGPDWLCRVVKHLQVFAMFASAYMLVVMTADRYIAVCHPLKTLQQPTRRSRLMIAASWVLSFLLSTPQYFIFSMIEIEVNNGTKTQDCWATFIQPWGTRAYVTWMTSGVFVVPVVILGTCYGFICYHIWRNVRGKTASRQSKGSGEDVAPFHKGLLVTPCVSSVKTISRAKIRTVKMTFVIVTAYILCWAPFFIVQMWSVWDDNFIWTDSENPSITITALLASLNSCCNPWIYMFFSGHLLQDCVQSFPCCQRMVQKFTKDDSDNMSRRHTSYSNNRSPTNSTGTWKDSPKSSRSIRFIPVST
Method in brief: (§3)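 Prairie vole brain cryosections (20 μm, PFC through NAcc and VP) were thawed, dipped in 0.1% paraformaldehyde in PBS pH 7.4 and rinsed in 50 mM Tris pH 7.4. They were incubated 1 h with 50 pM 125I-LVA plus competitor at 0 or 10−10 to 10−5 M, then washed in Tris/2% MgCl2 pH 7.4. Film exposure was 72 h against 125I standards. Ki came from competition curves; sections from six animals.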

[8] = target: T1, Oxytocin receptor (Homo sapiens, UniProt P30559); assay: Displacement of [3H]oxytocin from human oxytocin receptor after […] by liquid scintillation counting
T1 sequence (P30559 whole entry): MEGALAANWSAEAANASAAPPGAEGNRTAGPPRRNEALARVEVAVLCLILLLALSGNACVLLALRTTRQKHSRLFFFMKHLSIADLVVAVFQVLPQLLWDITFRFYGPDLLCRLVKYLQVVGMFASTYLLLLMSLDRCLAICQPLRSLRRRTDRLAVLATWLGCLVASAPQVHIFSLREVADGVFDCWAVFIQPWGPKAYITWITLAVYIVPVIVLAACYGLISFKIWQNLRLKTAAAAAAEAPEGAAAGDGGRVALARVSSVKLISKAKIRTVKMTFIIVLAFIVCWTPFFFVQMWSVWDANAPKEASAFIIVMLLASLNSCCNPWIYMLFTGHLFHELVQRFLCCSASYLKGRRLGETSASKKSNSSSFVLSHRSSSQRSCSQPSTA

[9] = target: Vasopressin V1a receptor (Homo sapiens, UniProt P37288); assay: Displacement of [3H]-AVP from human V1A receptor after […] by liquid scintillation counting
Chain of Vasopressin V1a receptor (Homo sapiens, UniProt P37288) (P37288 whole entry): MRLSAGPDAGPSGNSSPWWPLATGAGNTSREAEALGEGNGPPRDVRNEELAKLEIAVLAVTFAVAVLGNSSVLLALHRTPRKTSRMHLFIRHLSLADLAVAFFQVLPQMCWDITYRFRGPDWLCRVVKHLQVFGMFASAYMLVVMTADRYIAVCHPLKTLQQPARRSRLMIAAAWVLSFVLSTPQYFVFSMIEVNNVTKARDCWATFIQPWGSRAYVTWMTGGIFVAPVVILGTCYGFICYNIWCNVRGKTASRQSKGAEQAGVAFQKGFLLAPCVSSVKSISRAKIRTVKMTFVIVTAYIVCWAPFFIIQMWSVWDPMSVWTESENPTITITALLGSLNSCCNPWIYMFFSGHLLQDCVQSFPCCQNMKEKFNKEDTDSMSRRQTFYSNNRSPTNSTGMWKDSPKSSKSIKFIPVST

[10] = target: Vasopressin V2 receptor (Homo sapiens, UniProt P30518); assay: Displacement of [3H]-AVP from human vasopressin V2 receptor after […] by liquid scintillation counting
Chain of Vasopressin V2 receptor (P30518 whole entry): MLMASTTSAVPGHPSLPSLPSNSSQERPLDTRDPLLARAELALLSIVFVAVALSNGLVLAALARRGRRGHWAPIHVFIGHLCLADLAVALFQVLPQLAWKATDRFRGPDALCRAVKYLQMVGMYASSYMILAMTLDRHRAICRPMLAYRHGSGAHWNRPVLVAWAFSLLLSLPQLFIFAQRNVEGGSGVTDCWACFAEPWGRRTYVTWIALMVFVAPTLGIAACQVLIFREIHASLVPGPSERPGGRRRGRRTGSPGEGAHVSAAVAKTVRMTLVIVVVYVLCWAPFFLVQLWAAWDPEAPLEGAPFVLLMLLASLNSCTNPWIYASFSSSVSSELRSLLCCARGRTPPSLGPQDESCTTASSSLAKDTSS

[11] = Octanol-water partition coefficient, log P of the compound at 5 to 10 uCi at pH 7.4 after 3 mins; assay type: physicochemical
Method in brief: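 About 5–10 μCi radioligand was shaken 3 min in 5 ml 0.1 M sodium phosphate pH 7.4 and 10 ml octanol. 2 ml octanol aliquots were re-partitioned against 2 ml fresh buffer by vortexing 7 min, then centrifuged at 20,000×g for 5 min. 0.5 ml of each layer was gamma-counted, and average counts gave logP7.4.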

[12] = test system: Brain; assay: Drug uptake in Sprague-Dawley rat brain at 277 uCi, iv after 45 mins by PET imaging; assay type: ADME, organism-based; conditions: in vivo, 0.75 h; method in brief: as §1
[13] = target: T2, Vasopressin V1b receptor (Homo sapiens, UniProt P47901); assay: Displacement of [3H]-AVP from human V1b receptor after […] by liquid scintillation counting
T2 sequence (P47901 whole entry): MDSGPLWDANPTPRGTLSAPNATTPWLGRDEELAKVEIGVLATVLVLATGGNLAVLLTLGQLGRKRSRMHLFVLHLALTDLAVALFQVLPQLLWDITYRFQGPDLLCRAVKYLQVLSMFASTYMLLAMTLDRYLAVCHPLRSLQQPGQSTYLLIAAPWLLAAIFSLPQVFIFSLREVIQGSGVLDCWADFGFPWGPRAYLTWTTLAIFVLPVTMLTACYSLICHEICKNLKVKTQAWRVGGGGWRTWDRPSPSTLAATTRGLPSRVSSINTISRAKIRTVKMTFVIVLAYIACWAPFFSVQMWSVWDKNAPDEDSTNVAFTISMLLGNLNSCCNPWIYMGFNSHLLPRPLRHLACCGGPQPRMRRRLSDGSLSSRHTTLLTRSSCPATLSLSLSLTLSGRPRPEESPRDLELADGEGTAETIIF

[14] = target: Vasopressin V1a receptor (Microtus ochrogaster) (UniProt Q9WTV9); assay: Binding affinity to prairie vole ventral pallidum vasopressin V1A receptor by autoradiography; conditions: tested as the 125I-labelled form; method in brief: as §3
Chain of Vasopressin V1a receptor (Microtus ochrogaster) (Q9WTV9 whole entry, looked up): as the sequence (Q9WTV9 whole entry) above

| Compound | pKi [7] | pKi [8] | pKi [9] | pKi [10] | logD at 0.05 h [11] | further results |
| --- | --- | --- | --- | --- | --- | --- |
| CS(=O)(=O)N1CCC(Oc2ccc(CC(=O)N3CCC(N4C(=O)CCc5ccccc54)CC3)c(OCC[18F])c2)CC1 |  |  |  |  |  | Drug uptake [1]: Active |
| CS(=O)(=O)N1CCC(Oc2ccc(CC(=O)N3CCC(N4C(=O)CCc5ccccc54)CC3)c(OC/C=C\[125I])c2)CC1 |  |  |  |  |  | Stability [2]: 15%; Drug uptake [3]: 0.05 %ID; Drug uptake [4]: 0.2 %ID; Drug uptake [5]: 0.32 %ID; Drug uptake [6]: 0.67 %ID |
| CS(=O)(=O)N1CCC(Oc2ccc(CC(=O)N3CCC(N4C(=O)CCc5ccccc54)CC3)c(OCCF)c2)CC1 | 8.03 | 7.80 | 5.06 | 5.74 | 2.02 |  |
| CS(=O)(=O)N1CCC(Oc2ccc(CC(=O)N3CCC(N4C(=O)CCc5ccccc54)CC3)c(O[11CH3])c2)CC1 |  |  |  |  |  | Drug uptake [12]: Not Active |
| CS(=O)(=O)N1CCC(Oc2ccc(CC(=O)N3CCC(N4C(=O)CCc5ccccc54)CC3)c(O)c2)CC1 |  | 7.11 |  |  |  |  |
| CS(=O)(=O)N1CCC(Oc2ccc(CC(=O)N3CCC(N4C(=O)CCc5ccccc54)CC3)c(OC/C=C\I)c2)CC1 | 7.80 | 8.24 | 6.28 | 6.24 | 2.18 | pKi [13]: 5.02; Activity [14]: Active |
| CS(=O)(=O)N1CCC(Oc2ccc(CC(=O)N3CCC(N4C(=O)CCc5ccccc54)CC3)c(OC/C=C/[125I])c2)CC1 |  |  |  |  |  | Stability [2]: 15%; Drug uptake [3]: 0.19 %ID; Drug uptake [4]: 0.53 %ID; Drug uptake [5]: 0.81 %ID; Drug uptake [6]: 1.05 %ID |
| COc1cc(OC2CCN(S(C)(=O)=O)CC2)ccc1CC(=O)N1CCC(N2C(=O)CCc3ccccc32)CC1 | 7.11 | 7.55 | 5.32 | 5.43 | 2.25 |  |
| CS(=O)(=O)N1CCC(Oc2ccc(CC(=O)N3CCC(N4C(=O)CCc5ccccc54)CC3)c(OC/C=C/I)c2)CC1 | 8.77 | 8.00 | 6.10 | 5.85 | 2.36 |  |
